core dimer inh – blocks dimerization of HCV core protein; TR-FRET GST/Flag-core106 dimerization, 1536-well; inhibition, % at 5 µM; 300,000 tested, 0.33% active;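 active = inhibition above the mean of all tested compounds plus 3 SD, set per screening campaign, cut at about 45% in these data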
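test system = GST/Flag-tagged HCV core106 proteins | probe or stimulus = Eu donor and XL665 acceptor anti-tag antibodies | times = compound-protein-antibody incubation 4 h at 22.5 °C | signal = TR-FRET, excitation 340 nm, emission 617 and 671 nm | measure = percent inhibition of core106 dimerization signal | controls = wells lacking GST-core106 and wells with excess unlabelled core106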
ZTA counter – counter-screen for EBNA-1 inhibitors: inhibitors of Epstein-Barr virus ZTA; ZTA-DNA binding, fluorescence polarization; inhibition, % at 11 µM; 320,000 tested, 0.15% active; in the data active = inhibition above about 33%
Target sequence (P03206 whole entry, looked up): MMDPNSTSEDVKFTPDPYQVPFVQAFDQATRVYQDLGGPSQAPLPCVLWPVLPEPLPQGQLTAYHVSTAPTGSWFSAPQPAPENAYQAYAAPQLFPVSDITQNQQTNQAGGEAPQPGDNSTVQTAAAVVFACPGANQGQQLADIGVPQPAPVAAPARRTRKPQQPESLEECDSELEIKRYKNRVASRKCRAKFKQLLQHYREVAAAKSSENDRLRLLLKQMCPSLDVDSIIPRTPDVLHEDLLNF
NS3 helicase inh – inhibitors of Hepatitis C virus NS3 helicase; NS3 helicase DNA unwinding, Cy5 molecular beacon fluorescence; inhibition, % at 10.9 µM; 290,000 tested, 0.56% active; AID 1800;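 active = inhibition above the mean of all tested compounds plus 3 SD, set per campaign, cut at about 35% in these data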
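Control set: DMSO versus 110 µM thioflavine S; Material: NS3 helicase fragment of HCV; Measured by: Cy5 fluorescence at 0 and 60 min, beacon hairpin quenching; Read-out basis: percent inhibition from t60/t0 fluorescence ratio; Times: reaction time 60 min, 25 °C; Repeats: single replicate; Compound dosing: single dose, 10.9 µM nominal final, DMSO 0.8% final.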
EBNA-1 inh – blocks EBNA-1 binding to DNA. 300,000 tested, 0.34% active. inhibition, % at 14.8 µM. EBNA-1 DNA binding, fluorescence polarization; in the data active = inhibition above about 28%
PP1 counter – counter-screen for PP5 inhibitors: inhibitors of human PP1-alpha; P62136; purified PP1alpha, OMFP fluorescence; inhibition, % at 6.7 µM; 320,000 tested, 0.9% active;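 active = inhibition above the mean inhibition of all tested compounds plus 3 SD, computed separately for each screening campaign, cut at about 15% in these data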
Target sequence (P62136 whole entry, looked up): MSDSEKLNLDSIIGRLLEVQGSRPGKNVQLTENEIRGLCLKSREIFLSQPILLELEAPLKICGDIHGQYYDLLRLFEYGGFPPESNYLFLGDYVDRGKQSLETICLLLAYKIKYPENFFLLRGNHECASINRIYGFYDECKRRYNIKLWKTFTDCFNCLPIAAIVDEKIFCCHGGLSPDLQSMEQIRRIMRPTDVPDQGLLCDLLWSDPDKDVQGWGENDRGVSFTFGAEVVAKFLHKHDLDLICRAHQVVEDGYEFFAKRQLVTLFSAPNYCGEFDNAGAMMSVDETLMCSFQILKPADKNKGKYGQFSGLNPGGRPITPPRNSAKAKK
Hits are given with their value; n = inactive; x = no result given. Only some compounds are listed: those with a hit (about 1.9% of all), similar ones and a draw of the others.

SMILES	core dimer inh	ZTA counter	NS3 helicase inh	EBNA-1 inh	PP1 counter
O=C1CCCCC1Sc1nnc(Cc2cccs2)n1CCc1ccccc1 (stereo not given)	51	n	n	n	n
Cc1ccc(S(=O)(=O)N2CCC(c3nc4c(nnn4Cc4ccccc4)c(=O)[nH]3)CC2)cc1	n	n	n	n	16
COc1ccc(-n2c(-c3cccc(OC)c3)nc(=S)c3c2CCCC3)cc1	66	n	n	n	n
O=C(c1ccccc1)N(NC(=O)C(O)(c1ccccc1)c1ccccc1)c1cccc(F)c1	n	n	n	n	n
c1ccc(Cn2c(SCc3nc4ccccc4s3)nnc2-c2ccco2)cc1	50	n	n	n	n
COc1ccc(C(=O)Nc2nnc(CC(=O)N/N=C/c3ccc(O)cc3O)s2)cc1	n	n	n	n	n
O=C(CSc1ccc(-c2ccco2)nn1)c1ccccc1	48	n	n	n	n
O=c1c2c3c(sc2[nH]c(=S)n1Cc1ccco1)CCC3	48	n	n	n	n
Cc1ccc(-n2c(SCC(=O)Nc3ccc4c5c(cccc35)CC4)nc(O)cc2=O)cc1	n	n	n	n	15.7
COc1ccc(/C=N/NC(=O)c2ccc(Br)cc2)cc1Cn1cc(Cl)cn1	n	n	n	31.6	n
COC(=O)c1cc(NC(=O)Cc2cccs2)cc(C(=O)OC)c1	49	n	n	n	n
COc1cc(NC(=O)c2sc3ncn(CC(=O)N4CCCC(C)C4)c(=O)c3c2C)cc(OC)c1OC (stereo not given)	n	n	n	n	17
COC(=O)C1(CCSC)NC(c2ccc(O)c(OC)c2)C2C(=O)N(c3ccc(C)cc3)C(=O)C21 (stereo not given)	n	n	n	n	n
N#Cc1c(Sc2ncc(C(F)(F)F)cc2Cl)nsc1C/C=N\OCc1c(F)cccc1Cl	54	n	n	n	n
COc1cccc(C(=O)Nc2ccc(-c3nc4ccccc4o3)c(O)c2)c1	n	n	n	n	15.6
Cc1sc2ncn(CC(=O)NCc3ccco3)c(=O)c2c1-c1ccc(F)cc1	n	n	n	n	n
O=C(NCCc1ccc(C(F)(F)F)cc1)C1CC(=O)N(Cc2ccccc2)C1 (stereo not given)	x	n	x	x	n
Cc1ccc(-c2cc(C(=O)Nc3ccccn3)c3ccccc3n2)o1	64	n	n	n	n
O=C(Nc1cccc(S(=O)(=O)NC2=NCCCCC2)c1)c1cc(-c2ccncc2)nc2ccccc12	n	n	n	n	n
COc1ccc(/C=C/C(=O)NC(=S)NNC(=O)c2cccs2)cc1	n	n	n	n	17
Cc1ccc(-c2c(C)sc(NC(=O)C3C4CCC(O4)C3C(=O)O)c2C(=O)OC(C)C)cc1 (stereo not given)	n	n	n	n	n
COc1ccccc1C(=O)Nc1ccc(N2CCCCC2)cc1	n	n	n	n	n
O=C(CNC(=O)c1ccc([N+](=O)[O-])cc1)N/N=C\c1ccc(OC(=O)c2ccccc2)cc1	n	n	n	n	16.0
CCn1c(=O)c(C(=O)CN2CCOCC2)c(N)n(Cc2ccccc2)c1=O	n	n	n	n	n
O=C(c1ccc(-c2cc3ccccc3oc2=O)cc1)N1CCN(c2ccc(Cl)cc2[N+](=O)[O-])CC1	n	n	n	n	16.3
SMILES	core dimer inh	ZTA counter	NS3 helicase inh	EBNA-1 inh	PP1 counter
CCCN(C(=O)CSCc1ccc(Cl)cc1)c1c(N)n(Cc2ccccc2)c(=O)[nH]c1=O	n	n	x	n	n
CCOC(=O)N1CCC(NC(=O)c2oc3c(F)cccc3c2C)CC1	n	n	n	n	n
C/C(=N\NC(=O)CCC(=O)N/N=C(\C)c1ccc(C)o1)c1ccc(C)o1	n	n	x	n	n
Cn1nnnc1Sc1ncnc2scc(-c3cccs3)c12	x	n	x	x	n
CC(C)(c1ccccc1)c1ccc(OCC(O)CNC2CCN(Cc3ccccc3)CC2)cc1 (stereo not given)	n	n	n	n	16
CC1CC(c2ccccc2)n2nc(NC(=O)CCc3ccccc3)nc2N1 (stereo not given)	n	n	n	n	18
O=C(NC(=S)Nc1ccc(NC(=O)c2cccs2)cc1)c1cc2ccccc2o1	n	n	n	69	n
COc1ccccc1/C=C(/C(=O)OCC(=O)NCc1ccccc1)c1ccccc1	n	n	n	n	n
O=C(Nc1ccccc1C(=O)O)c1ccc(NC(=O)C2CCCCC2)cc1	n	n	n	n	n
O=C(/C=C/c1ccco1)Nc1cccc(NC(=O)/C=C/c2ccco2)n1	49	n	n	n	n
COC(=O)c1ccc2c(c1)N(Cc1nc(-c3ccc(Cl)cc3)oc1C)C(=O)C1CCCN21 (stereo not given)	n	n	x	n	16
CCN1CCN(c2ncnc3sc(C)c(-c4ccccc4)c23)CC1	n	n	n	n	n
O=C(CSc1ccccc1F)NC(=O)NCc1ccco1	n	n	n	n	n
CCSc1nc2sc3c(c2c2nnc(SCC(=O)NCc4ccco4)n12)CCCC3	58	n	n	n	n
COc1ccc(C(=O)Nc2ccccc2C(=O)NC(Cc2ccc(O)cc2)C(=O)NNC(=O)c2ccc(C)cc2)cc1 (stereo not given)	n	n	n	n	n
Cc1ccc2c(c1C)NC(C(=O)O)C1CC=CC21 (stereo not given)	71	n	x	n	n
C/C(=N\NC(=S)NCCc1ccccc1)c1ccc(Cl)cc1Cl	n	n	n	n	n
Cc1cc(SCC(=O)NC(=O)NCc2ccco2)nc2c(C)cccc12	48.3	n	n	n	n
CCOC(=O)C1=C(C)N=c2s/c(=C/c3ccco3)c(=O)n2C1c1cccc(OC)c1 (stereo not given)	48	n	n	n	n
Cc1ccc(OCC(=O)Nc2cc(NC(=O)COc3ccc(C)c(C)c3)cc(C(=O)O)c2)cc1C	n	n	n	n	16.4
Oc1c(Br)cc(Br)cc1C=Nc1ccc2[nH]ncc2c1	n	n	n	n	90
Cc1cccc2cc3c(N)c(C#N)sc3nc12	n	n	n	n	n
O=c1[nH]c(C2CCN(S(=O)(=O)/C=C/c3ccccc3)CC2)nc2c1nnn2Cc1ccccc1	n	n	n	n	15
CCc1nc(SCC(=O)N2CCCCC2)c2c(=O)n(C)c(=O)n(C)c2n1	n	n	n	n	n
CCCCN1C(=O)C(O)=C(C(C)=O)C1c1ccccc1 (stereo not given)	n	n	n	n	n
SMILES	core dimer inh	ZTA counter	NS3 helicase inh	EBNA-1 inh	PP1 counter
O=C(c1ccc(C#CC2(O)CCCCC2)cc1)N1CCN(C(c2ccccc2)c2ccccc2)CC1	53	n	n	n	n
Cc1nn(-c2ccccc2)c(C)c1NC(=O)COC(=O)Cc1ccccc1F	n	n	x	n	n
COc1ccc(S(=O)(=O)n2nc(C)cc2C)c(C)c1C	n	n	n	n	n
O=C(O)C1Nc2c(C(=O)N3CCOCC3)cccc2C2C=CCC12 (stereo not given)	n	n	n	n	n
COc1ccc(CCNC(=O)CC2SC(=NCc3ccccc3)NC2=O)cc1 (stereo not given)	n	n	n	n	n
CCCn1c(CCNC(=O)c2ccco2)nc2ccccc21	n	n	n	n	n

Source: PubChem
